Data set [1] deals with Escherichia coli BL21(DE3). The data set is described as follows: Hydrolytic activity of Escherichia coli BL21 DE3 beta-lactamase VIM-19 by microacidimetric method. In short, it runs like this: (§1)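 Enzyme overexpressed from modified pET9a in E. coli BL21(DE3), released by sonication, and purified on Q Sepharose (20 mM Tris-HCl pH 7.4, 0–500 mM NaCl gradient) then Superose 12. Protein measured by Bio-Rad assay against a BSA standard.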

Data set [2] relates to Escherichia coli BL21(DE3). Description: Ratio of Kcat to Km for Escherichia coli BL21 DE3 beta-lactamase VIM-19 by microacidimetric method. In short, it runs like this:
as §1

For data set [3], the system named is CCN1CCN(C(=O)N[C@@H](C(=O)N[C@@H]2C(=O)N3[C@@H]2SC(C)(C)[C@@H]3C(=O)O)c2ccccc2)C(=O)C1=O. Description: (§2) Hydrolytic activity of beta-lactamase VIM-1 in Escherichia coli DH5alpha expressing pBCLL/39H by microacidimetric method.
For data set [4], the system named is CC1(C)S[C@@H]2[C@H](NC(=O)Cc3ccccc3)C(=O)N2[C@H]1C(=O)O. Described as §2.
Data set [5] has as its system CO/N=C(\C(=O)N[C@@H]1C(=O)N2C(C(=O)O)=C(COC(N)=O)CS[C@H]12)c1ccco1. The description is as §2.
The subject of data set [6] is CO[C@@]1(NC(=O)Cc2cccs2)C(=O)N2C(C(=O)O)=C(COC(N)=O)CS[C@@H]21. The description is as §2.
The subject of data set [7] is CO/N=C(\C(=O)N[C@@H]1C(=O)N2C(C(=O)O)=C(COC(C)=O)CS[C@H]12)c1csc(N)n1. Described as §2.
Data set [8] concerns CC(=O)OCC1=C(C(=O)O)N2C(=O)[C@@H](NC(=O)Cc3cccs3)[C@H]2SC1. Described as §2.
The test system of data set [9] is CCN1CCN(C(=O)N[C@@H](C(=O)N[C@@H]2C(=O)N3[C@@H]2SC(C)(C)[C@@H]3C(=O)O)c2ccccc2)C(=O)C1=O. Description: (§3) Ratio of Kcat to Km for beta-lactamase VIM-1 in Escherichia coli DH5alpha expressing pBCLL/39H by microacidimetric method.
Data set [10] deals with CC1(C)S[C@@H]2[C@H](NC(=O)Cc3ccccc3)C(=O)N2[C@H]1C(=O)O. The description is as §3.
In data set [11] the test system is C[C@@H](O)[C@H]1C(=O)N2C(C(=O)O)=C(S[C@@H]3CN[C@H](C(=O)N(C)C)C3)[C@H](C)[C@H]12. Described as §3.
Data set [12] deals with CO/N=C(\C(=O)N[C@@H]1C(=O)N2C(C(=O)O)=C(COC(N)=O)CS[C@H]12)c1ccco1. The data set is described as §3.
The test system of data set [13] is CO[C@@]1(NC(=O)Cc2cccs2)C(=O)N2C(C(=O)O)=C(COC(N)=O)CS[C@@H]21. The data set is described as §3.
Data set [14] deals with CO/N=C(\C(=O)N[C@@H]1C(=O)N2C(C(=O)O)=C(COC(C)=O)CS[C@H]12)c1csc(N)n1. The description is as §3.
The test system of data set [15] is CC(=O)OCC1=C(C(=O)O)N2C(=O)[C@@H](NC(=O)Cc3cccs3)[C@H]2SC1. The data set is described as §3.
Data set [16] relates to CC(C)(O/N=C(\C(=O)N[C@@H]1C(=O)N2C(C(=O)[O-])=C(C[n+]3ccccc3)CS[C@H]12)c1csc(N)n1)C(=O)O. The data set is described as §3.

Where only a bound is given, the exact number is not on record here.

For `C[C@H]1[C@H](NC(=O)/C(=N\OC(C)(C)C(=O)O)c2csc(N)n2)C(=O)N1S(=O)(=O)O`, the kcat (in general, the number of substrate molecules converted per active site and unit of time at saturation) in data set [1] is under 0.1 s⁻¹.

As to `CC1(C)S[C@@H]2[C@H](NC(=O)Cc3ccccc3)C(=O)N2[C@H]1C(=O)O`, in data set [2], the catalytic efficiency (kcat/Km) (as a rule, the turnover number divided by the Michaelis constant) was determined as 3.6e+06 M⁻¹ s⁻¹. Moreover, in data set [1], the kcat worked out at 206 s⁻¹.

Take “BlaVIM-1 (Escherichia coli) (from UniProt Q8GDC1)”: the kcat in data set [3] was found to be 1860 s⁻¹; in data set [4], 29 s⁻¹; in [5] it was 324 s⁻¹; in data set [6], 26 s⁻¹; in data set [7], 169 s⁻¹; in data set [8] it was 281 s⁻¹. Further, the kcat/Km in data set [9] is 530000 M⁻¹ s⁻¹; in [10], 34000 M⁻¹ s⁻¹; in [11], 270000 M⁻¹ s⁻¹; in data set [12] it was 7.7e+06 M⁻¹ s⁻¹; in [13], 200000 M⁻¹ s⁻¹; in data set [14], 680000 M⁻¹ s⁻¹. For the same molecule, the kcat/Km in data set [15] stood at 5.3e+06 M⁻¹ s⁻¹; in [16], 76000 M⁻¹ s⁻¹.

For `CO[C@@]1(NC(=O)Cc2cccs2)C(=O)N2C(C(=O)O)=C(COC(N)=O)CS[C@@H]21`, the kcat/Km in [2] came out at 80000 M⁻¹ s⁻¹. Besides, the turnover number (kcat) in data set [1] stood at 4 s⁻¹.

For the molecule `C[C@@H](O)[C@H]1C(=O)N2C(C(=O)O)=C(SCCNC=N)C[C@H]12`, in data set [2], the kcat/Km is 370000 M⁻¹ s⁻¹. Further, the kcat in data set [1] was found to be 8.2 s⁻¹.

Take `CO/N=C(\C(=O)N[C@@H]1C(=O)N2C(C(=O)O)=C(COC(N)=O)CS[C@H]12)c1ccco1`: the kcat/Km in data set [2] turned out to be 400000 M⁻¹ s⁻¹. Moreover, the kcat in [1] was found to be 5.3 s⁻¹.

For the molecule `C[C@@H](O)[C@H]1C(=O)N2C(C(=O)O)=C(S[C@@H]3CN[C@H](C(=O)Nc4cccc(C(=O)O)c4)C3)[C@H](C)[C@H]12`, the kcat/Km in [2] stood at 30000 M⁻¹ s⁻¹. Besides, the kcat in data set [1] worked out at 0.6 s⁻¹.

`CO/N=C(\C(=O)N[C@@H]1C(=O)N2C(C(=O)O)=C(COC(C)=O)CS[C@H]12)c1csc(N)n1`: in data set [2], the kcat/Km came to 950000 M⁻¹ s⁻¹. Moreover, in data set [1], the kcat came out at 34.3 s⁻¹.
